Source: ChEMBL document CHEMBL4130541, “Nicrophorusamides A and B, Antibacterial Chlorinated Cyclic Peptides from a Gut Bacterium of the Carrion Beetle Nicrophorus concolor” (2017)
In brackets after ≈: the same amount, converted by molar mass. Activity calls are given as the source filed them. The rule behind the calls is not given here. Non-standard residues stand in square brackets, D forms with d. Residues, ends and D or L forms follow the SMILES beside them. Trp(5-Cl) = N[C@@H](Cc1c[nH]c2ccc(Cl)cc12)C(=O)O; dAsn(3R-OH) = NC(=O)[C@H](O)[C@@H](N)C(=O)O; aIle = CC[C@@H](C)[C@H](N)C(=O)O; Orn = NCCC[C@H](N)C(=O)O

Experiments:
Enterococcus faecalis = experiment: Antibacterial activity against Enterococcus faecalis ATCC 19433 after 24 hrs by two fold serial dilution method; format: functional; conditions: ATCC 19433, 24 h
Procedure, shortened: (§1)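 Bacteria grown overnight in Mueller Hinton broth at 37 °C, centrifuged and washed twice with sterile water. Compounds dissolved in DMSO, then 2-fold serial dilutions 128 to 0.03 μg/mL in broth, final DMSO 1%. Inoculum ~10^7 cfu/mL added to reach final 5 × 10^5 cfu/mL. Incubated 24 h at 37 °C. MIC = lowest concentration inhibiting growth.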

Escherichia coli = experiment: Antibacterial activity against Escherichia coli ATCC 25922 after 24 hrs by two fold serial dilution method; format: functional
Procedure, shortened: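 Overnight culture grown in Mueller Hinton broth at 37 °C, centrifuged and washed twice in sterile water. Compound dissolved in DMSO, serially 2-fold diluted in MHB from 128 to 0.03 μg/mL, with DMSO held at 1% final. Inoculum 5 × 10^5 cfu/mL final. Incubated 24 h at 37 °C. MIC taken as the lowest concentration inhibiting growth.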

SNU-638 = experiment: Cytotoxicity against human SNU638 cells; format: functional, cell-based
Salmonella typhimurium = experiment: Antibacterial activity against Salmonella enterica ATCC 14028 after 24 hrs by two fold serial dilution method; format: functional; procedure, shortened: as §1
Candida albicans = experiment: Antifungal activity against Candida albicans ATCC 10231; format: functional, organism-based
[1] = system: Trichophyton mentagrophytes; experiment: Antifungal activity against Trichophyton mentagrophytes IFM 40996; format: functional, organism-based
A549 = experiment: Cytotoxicity against human A549 cells; format: functional, cell-based
Aspergillus fumigatus = experiment: Antifungal activity against Aspergillus fumigatus HIC 6094; format: functional, organism-based
Staphylococcus aureus = experiment: Antibacterial activity against Staphylococcus aureus ATCC 25923 after 24 hrs by two fold serial dilution method; format: functional; conditions: ATCC 25923, 24 h; procedure, shortened: as §1
Trichophyton rubrum = experiment: Antifungal activity against Trichophyton rubrum NBRC 9185; format: functional, organism-based
Enterococcus faecium = experiment: Antibacterial activity against Enterococcus faecium ATCC 19434 after 24 hrs by two fold serial dilution method; format: functional; conditions: ATCC 19434, 24 h; procedure, shortened: as §1
K562 = experiment: Cytotoxicity against human K562 cells; format: functional, cell-based
MDA-MB-231 = experiment: Cytotoxicity against human MDA-MB-231 cells; format: functional, cell-based
SK-HEP1 = experiment: Cytotoxicity against human SKHEP1 cells; format: functional, cell-based
HCT-116 = experiment: Cytotoxicity against human HCT116 cells; format: functional, cell-based

SMILES | MIC (Enterococcus faecalis) [µg/mL] | MIC (Escherichia coli) | Activity (SNU-638) | MIC (Salmonella typhimurium; Salmonella enterica subsp. enterica serovar Typhimurium) | Activity (Candida albicans) | Activity [1] | Activity (A549) | Activity (Aspergillus fumigatus) | MIC (Staphylococcus aureus) [µg/mL] | Activity (Trichophyton rubrum) | MIC (Enterococcus faecium) [µg/mL] | Activity (K562) | Activity (MDA-MB-231) | Activity (SK-HEP1) | Activity (HCT-116) | MIC (Salmonella typhimurium; ATCC 14028, 24 h) [µg/mL] | MIC (Escherichia coli; ATCC 25922, 24 h) [µg/mL]
CC[C@@H](C)[C@@H]1NC(=O)[C@@H](CC(C)C)NC(=O)[C@@H](C(C)C)NC(=O)[C@H](Cc2c[nH]c3ccc(Cl)cc23)NC(=O)[C@@H](CC(N)=O)NC(=O)[C@H](CCCN)NC1=O | 128 (≈ 165 µM) | inactive | inactive | inactive | inactive | inactive | inactive | inactive | 64 (≈ 82.6 µM) | inactive | 128 (≈ 165 µM) | inactive | inactive | inactive | inactive | – | –
CC[C@@H](C)[C@@H]1NC(=O)[C@@H](CC(C)C)NC(=O)[C@@H](C(C)C)NC(=O)[C@H](Cc2c[nH]c3ccc(Cl)cc23)NC(=O)[C@@H]([C@@H](O)C(N)=O)NC(=O)[C@H](CCCN)NC1=O (cyclo([Orn][dAsn(3R-OH)][Trp(5-Cl)][dV][dL][aIle])) | 16 (≈ 20.2 µM) | inactive | inactive | – | inactive | inactive | inactive | inactive | 8 (≈ 10.1 µM) | inactive | 16 (≈ 20.2 µM) | inactive | inactive | inactive | inactive | 16 (≈ 20.2 µM) | –
CC1(C)S[C@@H]2[C@H](NC(=O)[C@H](N)c3ccccc3)C(=O)N2[C@H]1C(=O)O [AMPICILLIN] | 0.5 (≈ 1.43 µM) | – | – | – | – | – | – | – | 0.13 (≈ 0.372 µM) | – | 0.25 (≈ 0.715 µM) | – | – | – | – | 0.13 (≈ 0.372 µM) | 8 (≈ 22.9 µM)
